Source: ChEMBL document CHEMBL1132923, “Substituted benzamide inhibitors of human rhinovirus 3C protease: structure-based design, synthesis, and biological evaluation” (J Med Chem, 2000)
Values after ≈ are worked out from the molar mass of the structure shown. Active and inactive are the calls of the source. The rule behind the calls is not given here.

What follows are compounds tested on HeLa (assay: Antiviral activity measured as minimal inhibitory concentration using H1HeLa cells (ATCC) infected with HRV-14). Conditions: Homo sapiens.
Assay type: functional
Compound `CCOC(=O)c1ccc(OCCC2CCN(c3ccc(C)nn3)CC2)cc1` [PIRODAVIR] has an MIC of 0.03 µM (≈ 0.0111 µg/mL).

The compounds below were run against T1, Human rhinovirus A protease (Human rhinovirus sp.) (UniProt Q4U254) (assay: Irreversible inhibition of Human Rhinovirus (HRV-14) 3C Protease). Conditions: Rhinovirus B.
T1 sequence (whole entry): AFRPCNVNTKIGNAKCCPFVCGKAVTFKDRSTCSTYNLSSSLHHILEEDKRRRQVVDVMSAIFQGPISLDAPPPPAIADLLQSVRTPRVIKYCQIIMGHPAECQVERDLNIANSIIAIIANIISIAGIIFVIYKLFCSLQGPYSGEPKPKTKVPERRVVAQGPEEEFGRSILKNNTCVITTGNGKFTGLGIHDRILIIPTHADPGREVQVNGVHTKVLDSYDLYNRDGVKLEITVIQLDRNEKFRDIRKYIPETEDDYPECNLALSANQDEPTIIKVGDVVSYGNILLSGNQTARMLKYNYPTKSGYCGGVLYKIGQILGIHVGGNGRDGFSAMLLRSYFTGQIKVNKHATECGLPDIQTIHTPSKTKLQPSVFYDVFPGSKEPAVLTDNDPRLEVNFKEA
In short: (§1)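 For serotype 14 3C protease under irreversible inactivation, reactions were started by adding 50 nM enzyme to 1 µM FRET substrate plus typically three to five inhibitor concentrations, monitored continuously. First-order inactivation rate constants came from nonlinear regression when <20% substrate was consumed; otherwise data were corrected for substrate depletion. kobs/[I] was derived by the slope method.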
Compound `NC(=O)c1cccc(/C=C/C(=O)OCCO)c1` has a K obs / 1 of 42 M⁻¹ s⁻¹.
With `CCOC(=O)/C=C/c1cc(CN(CC)Cc2ccncc2)cc(C(N)=O)c1` the K obs / 1 was 96 M⁻¹ s⁻¹.
For `CCOC(=O)/C=C/c1cc(CN2CCN(c3ccccc3C#N)CC2)cc(C(N)=O)c1`, the K obs / 1 was 139 M⁻¹ s⁻¹.
`CCOC(=O)/C=C/c1cc(CN2CCN(C(=O)OCC)CC2)cc(C(N)=O)c1` was tested, and the K obs / 1 was 130 M⁻¹ s⁻¹.
For `CCOC(=O)/C=C/c1cc(CO)cc(C(N)=O)c1`, the K obs / 1 was 54 M⁻¹ s⁻¹.
Compound `CCOC(=O)/C=C/c1cc(CN2CCN(c3ccccn3)CC2)cc(C(N)=O)c1` has a K obs / 1 of 269 M⁻¹ s⁻¹.
Work on `COC(=O)/C=C/c1cccc(C(N)=O)c1` yielded a K obs / 1 of 28 M⁻¹ s⁻¹.
Compound `CCOC(=O)/C=C/c1cc(O)cc(C(N)=O)c1` has a K obs / 1 of 47 M⁻¹ s⁻¹.
Work on `NC(=O)c1cccc(/C=C/C(=O)OCc2ccccn2)c1` yielded a K obs / 1 of 57 M⁻¹ s⁻¹.
`CCOC(=O)/C=C/c1cccc(C(N)=O)c1` was tested, and the K obs / 1 was 52 M⁻¹ s⁻¹.
In the case of `NC(=O)c1cccc(/C=C/C(=O)OCCc2ccccc2)c1`, the K obs / 1 is reported as 83 M⁻¹ s⁻¹.
In the case of `NC(=O)c1cccc(/C=C/C(=O)OCc2ccccc2)c1`, the K obs / 1 is reported as 25 M⁻¹ s⁻¹.
`CCOC(=O)/C=C/c1cc(CN2CCN(c3ncccn3)CC2)cc(C(N)=O)c1` showed a K obs / 1 of 163 M⁻¹ s⁻¹.
In the case of `CCOC(=O)/C=C/c1cc(CSc2nnc(-c3ccccn3)o2)cc(C(N)=O)c1`, the K obs / 1 is reported as 286 M⁻¹ s⁻¹.

The compounds below were run against T2, Human rhinovirus A protease (Human rhinovirus sp., UniProt Q4U254) (assay: The compound was tested for binding affinity of Human Rhinovirus (HRV) 3C Protease.). Conditions: not given.
T2 sequence (Q4U254 whole entry): T1 sequence (whole entry)
In short: (§2)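 Serotype 14 3C protease activity was followed by a fluorescence resonance energy transfer substrate assay, and reversible inhibition constants (Ki) were determined from it.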
Work on `CN(C)c1ccc(C(=O)/C=C/c2cccc(C(N)=O)c2)cc1` yielded a Ki of 9000 nM.
`NC(=O)c1cccc(/C=C/C(=O)c2ccccn2)c1` was tested, and the Ki was 1800 nM.
Work on `NC(=O)c1cccc(/C=C/C(=O)c2ccco2)c1` yielded a Ki of 1900 nM.
In the case of `COc1ccc(C(=O)/C=C/c2cccc(C(N)=O)c2)cc1`, the Ki is reported as 1800 nM.
`NC(=O)c1ccc2c(c1)C=CC2=O` gave a Ki of 120 nM.
In the case of `NC(=O)c1cccc(/C=C/C(=O)c2ccccc2)c1`, the Ki is reported as 400 nM.
For `CC(=O)/C=C/c1cccc(C(N)=O)c1`, the Ki was 25000 nM.

These compounds were tested on HeLa (assay: Antiviral activity using H1HeLa cells (ATCC) infected with HRV-14 (range)). Conditions: Homo sapiens.
Assay type: functional, cell-based
In short: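 H1-HeLa cells were grown in MEM with 10% FBS and infected with HRV-14 at moi 0.08, or mock-infected with medium. Cells were resuspended at 8 × 10^5 cells/mL with drug and read 2 days later by XTT/PMS formazan absorbance at 450/650 nm. EC50 is the concentration restoring formazan to 50% of drug-free uninfected cells. Values come from a single run or the mean of ≥2.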
`CCOC(=O)c1ccc(OCCC2CCN(c3ccc(C)nn3)CC2)cc1` [PIRODAVIR] was tested, and the EC50 was 20 nM.

Each compound was assayed against T2, Human rhinovirus A protease (assay: Inhibition of Human Rhinovirus (HRV-14) 3C Protease). Conditions: not given.
In short: as §2
Work on `NC(=O)c1cccc(C=O)c1` yielded a Ki of 104000 nM.

These compounds were tested against T2, Human rhinovirus A protease (assay: The compound was tested for reversible inhibition of Human Rhinovirus (HRV) 3C Protease.). Conditions: not given.
Work on `CCOC(=O)/C(C#N)=C/c1cccc(C(N)=O)c1` yielded a Ki of 1500 nM.

What follows are compounds tested against T1, Human rhinovirus A protease (Human rhinovirus sp.) (assay: Irreversible inhibition of Human Rhinovirus (HRV-14) 3C Protease measured as inactivation constant; no inhibition). Conditions: not given.
In short: as §1
For `CCOC(=O)/C=C/c1cccc(C(=O)O)c1`, the “K obs / 1” value was “inactive”.

These compounds were tested against T1, Human rhinovirus A protease (Human rhinovirus sp.) (assay: Irreversible inhibition of Human Rhinovirus (HRV-14) 3C Protease measured as inactivation constant; inhibition@ 25). Conditions: concentration not given here.
In short: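 FRET-based continuous fluorometric assay of 3C protease activity. Reactions were started by adding 50 nM 3CP to 1 µM substrate across three to five inhibitor concentrations. First-order inactivation rate constants were fitted by nonlinear regression at each concentration. kobs/[I] was taken by the slope method, with data adjusted for substrate depletion where needed.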
Compound `CCOC(=O)/C=C/c1cc(C(N)=O)ccc1C` has an inhibition of 10%.

The compounds below were run against T1, Human rhinovirus A protease (Human rhinovirus sp.) (assay: The compound was tested for irreversible inhibition of Human Rhinovirus (HRV) 3C Protease.). Conditions: not given.
In short: as §1
`CCOC(=O)/C=C/c1ccc(OCc2ccccc2)c(C(N)=O)c1` gave a K obs / 1 of 30 M⁻¹ s⁻¹.
